Calls of active or inactive are those of the source. The calls are words filed in the database; no cut-off is given here.
Experiments:
[1] = target: Cystic fibrosis transmembrane conductance regulator (Homo sapiens) (UniProt P13569); test: Inhibition of CFTR transcription assessed as decrease of CFTR protein level at 50 uM by immunoblot method
[2] = test system: BHK; test: Inhibition of HDAC expressed in hamster BHK cell line assessed as increase in plasma membrane Fdelta508 CFTR protein at 5 uM by immunofluorescence method; type: cell-based
How it was run: (§1)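 Surface ΔF508extope is labelled with HA.11 antibody under non-permeabilizing conditions.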

[3] = In vivo inhibition of HDAC; type: organism-based
[4] = target: T1, Histone deacetylase 7 (Homo sapiens) (UniProt Q8WUI4); test: Inhibition of HDAC7 expressed in hamster BHK cell line assessed as increase in plasma membrane Fdelta508 CFTR protein at 1 uM by immunofluorescence method; type: cell-based; how it was run: as §1
T1 sequence (whole entry): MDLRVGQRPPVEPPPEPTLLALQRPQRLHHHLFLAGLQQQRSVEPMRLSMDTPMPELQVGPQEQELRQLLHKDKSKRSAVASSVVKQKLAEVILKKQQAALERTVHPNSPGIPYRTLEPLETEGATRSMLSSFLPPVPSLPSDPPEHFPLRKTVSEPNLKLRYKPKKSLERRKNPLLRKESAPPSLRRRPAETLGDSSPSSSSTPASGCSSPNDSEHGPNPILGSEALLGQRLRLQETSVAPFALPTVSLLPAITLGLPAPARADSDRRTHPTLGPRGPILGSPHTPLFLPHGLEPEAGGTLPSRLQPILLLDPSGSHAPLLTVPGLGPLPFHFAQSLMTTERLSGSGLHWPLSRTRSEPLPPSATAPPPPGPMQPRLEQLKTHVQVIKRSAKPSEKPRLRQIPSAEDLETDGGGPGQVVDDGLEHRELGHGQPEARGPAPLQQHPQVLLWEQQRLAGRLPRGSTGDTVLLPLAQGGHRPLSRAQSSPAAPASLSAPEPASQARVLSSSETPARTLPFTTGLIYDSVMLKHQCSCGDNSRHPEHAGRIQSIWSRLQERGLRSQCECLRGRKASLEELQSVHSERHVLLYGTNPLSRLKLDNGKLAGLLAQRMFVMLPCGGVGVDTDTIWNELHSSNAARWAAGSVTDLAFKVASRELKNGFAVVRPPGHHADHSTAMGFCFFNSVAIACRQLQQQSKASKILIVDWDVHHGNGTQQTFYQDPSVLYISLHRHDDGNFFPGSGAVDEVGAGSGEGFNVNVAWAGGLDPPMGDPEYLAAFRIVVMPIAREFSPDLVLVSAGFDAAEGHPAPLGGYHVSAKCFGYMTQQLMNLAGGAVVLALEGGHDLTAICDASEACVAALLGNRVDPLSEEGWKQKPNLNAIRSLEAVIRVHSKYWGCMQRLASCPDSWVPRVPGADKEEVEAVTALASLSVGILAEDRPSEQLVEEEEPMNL

[5] = target: T1, Histone deacetylase 7 (Homo sapiens); test: Inhibition of HDAC7 in Fdelta508 CFTR-expressing human CFBE41o- monolayers assessed as increase in short circuit currents at 10 uM
How it was run: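 CFBE41o- cells stably expressing ΔF508 CFTR are cultured on permeable supports and mounted for short-circuit current (Isc) measurement.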

[6] = target: T1, Histone deacetylase 7 (Homo sapiens); test: Inhibition of HDAC7 in human CFBE41o- cell line assessed as correction of mutant Fdelta508 CFTR trafficking to cell surface as glycoform at 1 uM by Immunoblot analysis
How it was run: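 CFBE41o- ΔF508 cells in α-MEM/10% FBS/2mM L-glutamine/puromycin are dosed at 1 μM every 24 h, chronically for up to 8 days, against DMSO. Lysates are made in Tris-HCl/NaCl/1% Triton X-100. 15μg protein is run on 8% SDS-PAGE and probed with M3A7 by chemiluminescence. Band B (ER) and band C (post-Golgi) are quantified, and the C/B ratio is calculated.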

[7] = target: T1, Histone deacetylase 7 (Homo sapiens); test: Inhibition of HDAC7 in human homozygous Fdelta508 primary bronchial epithelial cells assessed as induction of short circuit currents at 1 uM for 4, 6, and 8 days relative to control; type: cell-based; details: Epithelial cell
How it was run: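 Primary bronchial epithelial cells homozygous for ΔF508 from patients are grown on permeable supports. They are exposed to 1 μM for 4, 6 and 8 days against DMSO controls. ΔIsc is measured in Ussing chambers in μA/cm2, and is also compared with wild-type level.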

[8] = target: T1, Histone deacetylase 7 (Homo sapiens); test: Inhibition of HDAC7 in wild-type CFTR expressing human primary lung cells assessed as induction of short circuit currents at 1 uM for 4, 6, and 8 days relative to control; type: cell-based
[9] = target: T1, Histone deacetylase 7 (Homo sapiens); test: Inhibition of HDAC7 in wild-type CFTR expressing human primary lung cells assessed as forskolin-stimulated Fdelta508 CFTR channel activity at 10 uM after 24 hrs relative to control; type: cell-based; details: in the assay text read “Fdelta508 CFTR homozygous” for “wild-type CFTR expressing”
How it was run: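 Primary ΔF/ΔF human bronchial epithelial cells on permeable supports receive acute treatment, 10 μM for 24 h. The result is expressed relative to control.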

Sequence of Cystic fibrosis transmembrane conductance regulator (Homo sapiens) (P13569 whole entry, looked up): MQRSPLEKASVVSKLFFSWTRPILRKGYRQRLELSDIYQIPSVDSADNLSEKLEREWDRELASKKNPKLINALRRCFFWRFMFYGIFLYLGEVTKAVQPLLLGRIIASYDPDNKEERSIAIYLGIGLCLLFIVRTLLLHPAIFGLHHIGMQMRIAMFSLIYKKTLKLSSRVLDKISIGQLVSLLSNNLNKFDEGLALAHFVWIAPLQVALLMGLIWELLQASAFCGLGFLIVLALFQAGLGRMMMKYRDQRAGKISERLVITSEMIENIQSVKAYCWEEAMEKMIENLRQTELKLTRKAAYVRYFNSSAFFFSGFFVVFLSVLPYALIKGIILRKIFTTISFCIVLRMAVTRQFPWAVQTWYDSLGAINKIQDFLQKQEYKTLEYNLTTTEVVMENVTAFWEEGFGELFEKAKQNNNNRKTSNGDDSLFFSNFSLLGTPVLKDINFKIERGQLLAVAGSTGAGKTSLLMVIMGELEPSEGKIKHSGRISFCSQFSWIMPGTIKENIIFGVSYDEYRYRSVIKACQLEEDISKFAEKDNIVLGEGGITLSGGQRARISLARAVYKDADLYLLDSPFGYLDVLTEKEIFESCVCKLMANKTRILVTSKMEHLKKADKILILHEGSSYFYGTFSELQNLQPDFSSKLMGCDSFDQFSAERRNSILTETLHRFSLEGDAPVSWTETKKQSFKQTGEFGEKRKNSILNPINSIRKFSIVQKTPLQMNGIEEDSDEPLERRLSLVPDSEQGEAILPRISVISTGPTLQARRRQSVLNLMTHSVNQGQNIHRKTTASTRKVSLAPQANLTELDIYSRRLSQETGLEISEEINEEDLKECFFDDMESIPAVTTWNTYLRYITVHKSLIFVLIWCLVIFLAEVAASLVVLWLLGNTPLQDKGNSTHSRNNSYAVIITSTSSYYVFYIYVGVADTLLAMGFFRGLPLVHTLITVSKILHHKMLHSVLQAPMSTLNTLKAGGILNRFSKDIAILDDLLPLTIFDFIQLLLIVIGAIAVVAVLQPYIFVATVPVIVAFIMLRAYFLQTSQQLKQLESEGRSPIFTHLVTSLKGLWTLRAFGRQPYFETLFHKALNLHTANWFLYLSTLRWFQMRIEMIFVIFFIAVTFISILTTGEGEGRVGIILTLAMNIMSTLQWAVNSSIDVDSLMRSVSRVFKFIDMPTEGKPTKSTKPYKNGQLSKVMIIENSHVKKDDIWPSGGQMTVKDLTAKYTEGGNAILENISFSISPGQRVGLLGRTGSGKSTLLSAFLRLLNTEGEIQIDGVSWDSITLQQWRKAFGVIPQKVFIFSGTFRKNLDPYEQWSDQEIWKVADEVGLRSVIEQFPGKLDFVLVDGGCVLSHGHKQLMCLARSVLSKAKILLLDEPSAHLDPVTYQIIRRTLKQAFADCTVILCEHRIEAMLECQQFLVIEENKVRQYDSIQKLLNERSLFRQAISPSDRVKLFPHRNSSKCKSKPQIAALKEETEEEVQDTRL

Structure (SMILES) | inhibition [1] | IC50 [3] | Activity [9] | also measured
O=C(CCCCCCC(=O)Nc1ccccc1)NO | Active |  |  | 
Nc1ccccc1NC(=O)c1ccc(CNC(=O)OCc2cccnc2)cc1 [ENTINOSTAT] | Active | 5 µM |  | inhibition [2]: Active
CC(/C=C/C(=O)NO)=C\[C@@H](C)C(=O)c1ccc(N(C)C)cc1 [TRICHOSTATIN] | Active | 0.1 µM |  | 
O=C(CCCCCN1C(=O)c2cccc3cccc(c23)C1=O)NO | Active | 1 µM |  | inhibition [4]: Active; inhibition [5]: Active; inhibition [6]: Active
C=C[C@@]1(C)CC(=O)[C@]2(O)[C@@]3(C)[C@@H](O)CCC(C)(C)[C@@H]3[C@H](O)[C@H](OC(C)=O)[C@@]2(C)O1 |  |  | 3.7 uA.cm'-2 | Activity [7]: 6.5 uA.cm'-2; Activity [8]: 23.1 uA.cm'-2
O=c1c(-c2ccc(O)cc2)coc2cc(O)cc(O)c12 |  |  | 3.7 uA.cm'-2 | 
